# Rows were chosen to be rich in hits. Some 12% of all compounds tested hit in one or more screens of this group.
# RAM network inh – inhibitors of the yeast RAM network, primary screen, dse1pr::URA3 reporter, 5-FOA selection | S. cerevisiae dse1pr::URA3 reporter, 5-FOA growth OD615, 2 d; analog-sensitive cbk1-as2 kinase mutant strain | inhibition, % at 50 µM | 190,000 tested, 1.8% active | AID 868, 2007;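 active means inhibition above a set limit, 3 SD over mean compound inhibition, cut at about 8.4% in these data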;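 further: 0% = DMSO-only wells with no growth and 100% = 10 µM 1-NA-PP1 full growth; inhibition rescues growth on 5-FOA so higher OD means more RAM inhibition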
# Lmaj promast – Leishmania major promastigote growth inhibition, primary screen; inhibition, % at 10 µM; Leishmania major promastigotes, resazurin fluorescence viability; 200,000 tested, 9% active; AID 1063, 2008; in the data active means inhibition above about 50%;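 further: promastigotes grown with compound for 44 hours at 28 °C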
# ABCB1 inh – ABCB1 efflux pump inhibitors, primary screen, cell-based, multiplex, flow cytometry, ABCG2 counter-screen; inhibition, % at 6.6 µM; 190,000 tested, 0.067% active; AID 1326, 2008; ATP-dependent translocase ABCB1 (Homo sapiens), P08183; CCRF-Adr cells, JC-1 efflux; in the data active means inhibition above about 40%;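 further: 0% = vehicle and 100% = reference inhibitor; higher value means more JC-1 retained so stronger ABCB1 efflux block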
# WT yeast gro inh – growth inhibition of WT strain, primary screen, mitochondrial fusion inhibitor project, WT and mutant strains, chemical genetic | AID 1362, 2008 | inhibition, % at 10 µM | mitochondrial fusion phenotypic screen | 190,000 tested, 2.1% active; in the data active means inhibition above about 58%; tested in S. cerevisiae
# ABCG2 block – ABCG2 efflux pump inhibitors, primary screen, multiplex with ABCB1, IgMXP3 cells, flow cytometry; Broad substrate specificity ATP-binding cassette transporter ABCG2 (Homo sapiens), Q9UNQ0; JC-1 efflux; inhibition, % at 6.6 µM; 190,000 tested, 0.1% active;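 active means inhibition above 80%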;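 further: 0% = DMSO and 100% = nicardipine control wells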
#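 Test system: IgMXP3 cells (ABCG2) mixed with DDAO far-red-labelled CCRF-Adr cells (ABCB1). Reagent: JC-1 transporter substrate. Compound dosing: single test compound dose, 6.6 µM final. Times: 10 min compound exposure, 25 °C. Detection: flow cytometry of retained JC-1 fluorescence. Read-out basis: efflux inhibition in percent versus controls. Controls: nicardipine and DMSO wells.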
# Active calls of the source: *; . = no result shown.
SMILES,RAM network inh,Lmaj promast,ABCB1 inh,WT yeast gro inh,ABCG2 block
CCOC(=O)CC1=NN(c2ccccc2)C(=O)C1,0.4,-0.3,-0.6,-10.3,-5.8
Cc1c(Cc2ccccc2)sc(NC(=O)Cc2ccccc2)c1C(N)=O,.,-7.8,.,.,.
Cc1csc(SCC(=O)NCCc2ccc(Cl)cc2Cl)n1,0.1,-2.8,0.4,8.3,9.3
Cc1ccc(/C=C/C(=O)c2ccccc(=O)c2O)c(C)c1,2.4,80.7*,-1.0,0.4,-1.7
Cc1cc(/C=N/NC(N)=S)c(C)n1-c1cccc(Cl)c1,1.4,94.2*,0.6,5.6,7.6
CCOC(=O)C1(CCOc2ccccc2)CCN(Cc2cccn2-c2cccnc2)CC1,0.5,34.6,2.7,8.5,4.3
C=CCn1c(SCC(=O)Nc2ccc3c(c2)OCO3)nnc1-c1ccccc1,6.3,7.1,0.1,-14.3,1.5
Cc1nn(CCC(N)=S)c2nc(-c3cccs3)cc(C(F)(F)F)c12,2.5,1.2,-0.1,75.1*,3.1
Cc1ccc2nc(N(CCCN(C)C)C(=O)c3ccc(Br)s3)sc2c1,-0.1,32.0,-0.7,90.2*,-1.5
O=C(COC(=O)CC1CC2CCC1C2)Nc1c(F)cccc1F (stereo not drawn),-0.6,3.1,0.7,-2.3,15.7
Cc1ccc(N(CC(=O)NCCSCc2ccco2)S(=O)(=O)c2ccc(F)cc2)cc1,3.8,69.4*,2.5,13.2,7.8
Cn1cccc1C1C(C#N)=C(N)OC2=C1C(=O)CC(C)(C)C2 (stereo not drawn),0.9,-0.5,0.2,-8.4,1.0
S=C(NCc1ccccc1)N1CCN(c2cccc(Cl)c2)CC1,8.5*,5.4,0.5,70.5*,6.1
O=[N+]([O-])c1cc(S(=O)(=O)N2CCCCC2)ccc1NCCCN1CCOCC1,-0.3,75.4*,1.0,4.8,2.7
C#CC(=O)N(c1ccc(OC)c(OC)c1)C(C(=O)NC1CCCC1)c1cccs1 (stereo not drawn),0.9,100.2*,-0.4,3.2,1.4
CC(C)CCN1CCN(Cc2nc3c(s2)CCCC3)CC1CCO (stereo not drawn),-0.4,74.9*,-0.1,10.8,0.9
CCn1ccnc1CN(C)C(=O)CCc1nnc(CCC2CCCCC2)o1,-0.1,-1.8,1.2,2.8,6.4
O=C(N/N=C/C=C/c1ccccc1)C1CC1c1ccccc1 (stereo not drawn),1.2,0.6,1.4,63.7*,19.9
Cc1oncc1-c1csc(-c2ccccc2Cl)n1,9.5*,0.7,0.6,14.0,4.1
COc1cccc(C(=O)N2CCN(Cc3ccccc3[N+](=O)[O-])CC2)c1,0.9,-5.9,1.4,-3.8,10.7
CCOC(=O)N1CCN(CC(=O)Nc2ccc(OC)cc2)CC1,1.1,-6.1,0.3,10.6,3.3
C=CCNCCCCOc1ccc(OCC)cc1,2.9,100.1*,0.7,.,4.3
Cc1cccc(N2CCN(C(=O)Cc3ccc(-n4c(=O)[nH]c5ccsc5c4=O)cc3)CC2C)c1 (stereo not drawn),1.4,55.9*,-0.2,2.2,1.7
O=C(NCc1ccco1)C(=O)c1cn(CC(=O)N2CCCCC2)c2ccccc12,-0.2,-3.7,0.5,-1.7,2.0
COc1ccccc1N1CCN(CC(O)COc2ccc3c(c2)CCC3)CC1 (stereo not drawn),0.6,10.1,3.8,3.8,11.6
SMILES,RAM network inh,Lmaj promast,ABCB1 inh,WT yeast gro inh,ABCG2 block
COc1ccc(S(=O)(=O)N2CCN(c3ccccc3OC)CC2)cc1OC,.,3.5,0.5,1.4,4.1
O=C(c1ccco1)N1CCN(c2ncnc3c2nnn3Cc2ccccc2Cl)CC1,-0.9,3.0,3.1,17.2,8.1
C=CCn1c(N2CCOCC2)nc2c1c(=O)[nH]c(=O)n2C,-0.1,-2.4,0.8,-13.9,8.2
CCOc1ccc(OCC)c(-c2c(=O)n(OCc3ccc(C(C)(C)C)cc3)c3ccccc3[n+]2[O-])c1,2.7,22.5,2.2,26.9,6.9
O=C(c1cccs1)N1CCN(Cc2ccccc2[N+](=O)[O-])CC1,0.4,76.5*,0.3,-5.4,7.7
CN(C)c1ccc(/C=N/NC(=O)C2COc3ccccc3O2)o1 (stereo not drawn),0.4,-5.6,5.3,-9.2,-8.9
CCC(Sc1nc2ccc(N)cc2s1)C(=O)Nc1nccs1 (stereo not drawn),0.1,54.8*,-0.1,-3.3,-0.1
O=C1C(Cl)=C(Nc2ccccc2O)C(=O)N1CCc1ccccc1,7.3,0.4,0.8,30.2,2.3
